Measured values from different studies.
Compare with care: the assays were run in different laboratories.
Target: Misshapen-like kinase 1 (MINK1, Homo sapiens, UniProt Q8N4C8)

The remaining binding of `O=S(=O)(NC1CCC(c2cc(F)ccc2F)(S(=O)(=O)c2ccc(Cl)cc2)CC1)C(F)(F)F` (stereo not drawn) is reported as 100% (cell-free assay; competition with immobilised ligand; 1 µM).
For `COc1cc(Nc2cnc(C#N)c(O[C@H](C)CN(C)C)n2)ncc1-c1cnn(C)c1`, the remaining activity was 90% (enzyme activity; inhibitor; radiometric; 1 µM).
`O=C(Nc1cnn(-c2csc(C(=O)NC3COC3)c2)c1)Nc1ccccc1Cl` gave a remaining activity of 79.4% (enzyme activity; inhibitor; 5 µM).
`CCS(=O)(=O)c1cc2cc(C[C@@](O)(CC(C)(C)c3ccc(F)cc3C(N)=O)C(F)(F)F)[nH]c2cn1` has a remaining binding of 79% (cell-free assay; competition with immobilised ligand; 1 µM).
With `CC(C)(O)[C@H]1CC[C@H](Nc2ccc3ncc(-c4cccc(C(F)(F)F)c4)n3n2)CC1` the remaining activity was 97% (enzyme activity; inhibitor; 1 µM).
With `CCN(CC)CCNC(=O)c1c(C)[nH]c(/C=C2\C(=O)Nc3ccc(F)cc32)c1C` the inhibition was 94% (enzyme activity; inhibitor; 10 µM).
For `CC(C)(C)c1nc(-c2cccc(NS(=O)(=O)c3c(F)cccc3F)c2F)c(-c2ccnc(N)n2)s1`, the remaining activity was 100% (enzyme activity; inhibitor; radiometric; 1 µM).
The inhibition of `CN(C)C1CCN(CC#Cc2nn(C3CCCC3)c3nc(NCc4ccccc4)ncc23)C1` (stereo not drawn) is reported as 11% (enzyme activity; inhibitor; FRET; 0.1 µM).
For `Cn1nc(C(=O)NCc2ccc(C(=O)O)cc2)cc1-c1ccc2[nH]ccc2c1`, the remaining binding was 95% (cell-free assay; competition with immobilised ligand; 0.1 µM).
The activity vs control of `Cc1ccc(C(=O)NCc2ccsc2)cc1C#Cc1cn(C(C)C)c2ncnc(N)c12` is reported as 84% (enzyme activity; inhibitor; 1 µM).
For `CCCS(=O)(=O)Nc1ccc(F)c(C(=O)c2c[nH]c3ncc(-c4ccc(Cl)cc4)cc23)c1F`, the inhibition was < 20% (enzyme activity; inhibitor; 1 µM).
`C[C@@H]1CN(c2cc(-c3n[nH]c4ccc(OC5(C)CC5)cc34)ncn2)C[C@H](C)O1` has a remaining binding of 84% (cell-free assay; competition with immobilised ligand; 0.1 µM).
The activity vs control of `COc1cc(/C=C/C(=O)CC(=O)/C=C/c2ccc(O)c(OC)c2)ccc1O` is reported as 78% (enzyme activity; inhibitor; 1 µM).
With `CNC(=O)c1cc(Oc2ccc(NC(=O)Nc3ccc(Cl)c(C(F)(F)F)c3)cc2)ccn1` the inhibition was 14% (enzyme activity; inhibitor; 0.3 µM).
`COc1cc(-c2cc(-c3ccc(N4CCNCC4)cc3)cnc2N)cc(OC)c1OC` has an inhibition of 74% (enzyme activity; inhibitor; 0.1 µM).
With `NS(=O)(=O)c1cc(NC(=O)Cc2ccccc2)ccc1Oc1cccc(Cl)c1` the remaining binding was 90% (cell-free assay; competition with immobilised ligand; 1 µM).
The inhibition of `Cc1ccc(Nc2nccc(N(C)c3ccc4c(C)n(C)nc4c3)n2)cc1S(N)(=O)=O` is reported as 23% (enzyme activity; inhibitor; 0.3 µM).
For `COc1ccc2c(c1)O[C@@H](c1ccc(OC)c(OC)c1)C[C@H]2NC(=O)C1(c2ccc3c(c2)OC(F)(F)O3)CC1`, the remaining binding was 77% (cell-free assay; competition with immobilised ligand; 1 µM).
The inhibition of `COc1cc2ncnc(Nc3ccc(Oc4ccccc4)c(C)c3C)c2cc1OC` is reported as -1% (enzyme activity; inhibitor; 1 µM).
For `O=C1NC(=O)c2cc(Nc3ccc(F)cc3)c(Nc3ccc(F)cc3)cc21`, the remaining signal was 99% (cell-free assay; 0.5 µM).
For `FC(F)(F)Oc1cccc(-c2cnc3ccc(-c4ccncc4)nn23)c1`, the activity vs control was 58% (enzyme activity; inhibitor; radiometric; 1 µM).
With `COc1cc2c(Nc3ccc(Br)cc3F)ncnc2cc1OCC1CCN(C)CC1` the remaining signal was 81.5% (cell-free assay; 0.5 µM).
For `Cc1noc([C@H]2C[C@@H](c3ccc(C(F)(F)F)cc3)CN(C(=O)N3CCS(=O)(=O)C3)C2)n1`, the remaining binding was 100% (cell-free assay; competition with immobilised ligand; 1 µM).
`O=C1Nc2ccc(Cl)cc2C1=Cc1cc(Cl)c(O)c(Cl)c1` gave a remaining signal of 22.4% (cell-free assay; 0.5 µM).
`FC(F)c1nc2ccccc2n1-c1nc(N2CCOCC2)nc(N2CCOCC2)n1` has a remaining activity of 102% (enzyme activity; inhibitor; 10 µM).
The remaining activity of `CCN(CC)c1ccc(C2=NNC(=O)CC2C)cc1[N+](=O)[O-]` (stereo not drawn) is reported as 102% (enzyme activity; inhibitor; 10 µM).
For `CC/C(=N\NC(=O)NCc1cccc(O)c1)c1ccc(O)c(C)c1O`, the inhibition was -1% (enzyme activity; inhibitor; 0.1 µM).
`Cc1ccc(NC(=O)c2ccc(C)c(C(F)(F)F)c2)cc1C#Cc1nn(C2CCC(O)CC2)c2ncnc(N)c12` (stereo not drawn) has a remaining signal of 25% (cell-free assay; 10 µM).
With `CCCOc1ccc([C@@H]2[C@@H](C(=O)O)[C@H](c3ccc4c(c3)OCO4)CN2CC(=O)Nc2c(CC)cccc2CC)cc1` the remaining binding was 78% (cell-free assay; competition with immobilised ligand; 1 µM).
`Cn1c(=O)n(-c2ccc(C(C)(C)C#N)cc2)c2c3cc(-c4cnc5ccccc5c4)ccc3ncc21` gave a remaining activity of 75% (enzyme activity; inhibitor; 10 µM).
